One series is filed under the species Bos taurus. Description: Activation of actin-stimulated bovine cardiac myosin S1 fragment ATPase activity in sarcomere at 10 uM after 10 mins by spectrophotometric analysis. Summed up: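 Bovine cardiac S1 myosin with actin thin filament complex at pCa 6.5, in 20 mM Tris HCl pH 7.5, 15 mM KCl, 6 mM MgCl2, 1 mM ATP. Compound at 10 μM, 10 min at room temperature. Stopped with Cytophos reagent; liberated phosphate read at 650 nm. % activity calculated relative to DMSO negative control, blank-corrected.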

Series [1] deals with Rattus norvegicus. Description: Positive inotropic activity in Sprague-Dawley rat heart assessed as left ventricle fractional shortening at 2 to 16 ug/kg/min for 3 mins by echocardiographic analysis. The series is classed as functional. A digest of the protocol:
(§1)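 Seven-week-old male Sprague-Dawley rats under 1.5 % isoflurane via nosecone. Drug given through a right internal jugular vein central line. Left ventricular fractional shortening and ejection fraction measured by echocardiography with and without sample, expressed as % increase.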

Series [2] has as its system Rattus norvegicus. Description: Positive inotropic activity in Sprague-Dawley rat heart assessed as ejection fraction at 2 to 16 ug/kg/min for 3 mins by echocardiographic analysis. The series is classed as functional. Summed up: as §1
A short description of series [3]: Solubility of the compound in water. The series is classed as physicochemical. The following applies: buffer. A digest of the protocol:
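Final solution concentration measured by HPLC against three standards of known concentration.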

For series [4], the system named is Rattus norvegicus. Description: Effect on hemodynamic parameters in Sprague-Dawley rat heart assessed as dPdT max at 4 ug/kg/min (reference value: 4985 to 5214 mmHg/s). The series is classed as functional.
For series [5], the system named is Rattus norvegicus. Put plainly: Positive inotropic activity in Sprague-Dawley rat heart assessed as ejection fraction at 8 ug/kg/min for 3 mins by echocardiographic analysis (reference value: 67.16 to 85.81%). The series is classed as functional. Summed up: as §1
Series [6] deals with Rattus norvegicus. Description: Positive inotropic activity in Sprague-Dawley rat heart assessed as ejection fraction at 4 ug/kg/min for 3 mins by echocardiographic analysis (reference value: 67.16 to 85.81%). The series is classed as functional. Summed up:
as §1

In series [7] the test system is Rattus norvegicus. Put plainly: Positive inotropic activity in Sprague-Dawley rat heart assessed as left ventricular posterior wall thickness end diastole at 16 ug/kg/min for 3 mins by echocardiographic analysis (reference value: 0.88 to 1.54 mm). The series is classed as functional. A digest of the protocol:
(§2)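 Male Sprague-Dawley rats, seven weeks old, anaesthetised with 1.5 % isoflurane given by nosecone. Compound infused through the right internal jugular vein, used as a central venous line. Left ventricular dimensions measured by echocardiography.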

For series [8], the system named is Rattus norvegicus. Description: Effect on hemodynamic parameters in Sprague-Dawley rat heart assessed as dPdT max at 8 ug/kg/min (reference value: 4162 to 5214 mmHg/s). The series is classed as functional.
For series [9], the system named is Rattus norvegicus. Put plainly: Positive inotropic activity in Sprague-Dawley rat heart assessed as left ventricular internal diameter end diastole at 4 ug/kg/min for 3 mins by echocardiographic analysis (reference value: 5.66 to 7.80 mm). The series is classed as functional. Summed up: as §2
The subject of series [10] is Rattus norvegicus. Description: Positive inotropic activity in Sprague-Dawley rat heart assessed as left ventricular posterior wall thickness end systole at 16 ug/kg/min for 3 mins by echocardiographic analysis (reference value: 2.07 to 2.46 mm). The series is classed as functional. A digest of the protocol:
as §2

Series [11] relates to Rattus norvegicus. Description: Positive inotropic activity in Sprague-Dawley rat heart assessed as heart rate at 16 ug/kg/min for 3 mins by echocardiographic analysis (reference value: 281 to 347 bpm). The series is classed as functional.
Series [12] relates to Rattus norvegicus. Put plainly: Positive inotropic activity in Sprague-Dawley rat heart assessed as fractional shortening at 8 ug/kg/min for 3 mins by echocardiographic analysis (reference value: 38.60 to 55.81%). The series is classed as functional. A digest of the protocol:
as §1

Series [13] has as its system Rattus norvegicus. Description: Effect on hemodynamic parameters in Sprague-Dawley rat heart assessed as heart rate at 8 ug/kg/min (reference value: 260 to 322 bpm). The series is classed as functional.
The test system of series [14] is Rattus norvegicus. Description: Positive inotropic activity in Sprague-Dawley rat heart assessed as left ventricular internal diameter end diastole at 16 ug/kg/min for 3 mins by echocardiographic analysis (reference value: 5.66 to 7.80 mm). The series is classed as functional.
For series [15], the system named is Rattus norvegicus. Put plainly: Positive inotropic activity in Sprague-Dawley rat heart assessed as fractional shortening at 4 ug/kg/min for 3 mins by echocardiographic analysis (reference value: 38.60 to 55.81%). The series is classed as functional. A digest of the protocol:
as §1

For series [16], the system named is Rattus norvegicus. Put plainly: Effect on hemodynamic parameters in Sprague-Dawley rat heart assessed as dPdT min at 4 ug/kg/min (reference value: -5462 to -4898 mmHg/s). The series is classed as functional.
Series [17] deals with Rattus norvegicus. Description: Effect on hemodynamic parameters in Sprague-Dawley rat heart assessed as end-systolic pressure at 8 ug/kg/min (reference value: 87.48 to 97.85 mmHg). The series is classed as functional.
For series [18], the system named is Rattus norvegicus. Put plainly: Effect on hemodynamic parameters in Sprague-Dawley rat heart assessed as end-diastolic pressure at 4 ug/kg/min (reference value: 7.68 to 9.83 mmHg). The series is classed as functional.
Series [19] relates to Rattus norvegicus. Put plainly: Effect on hemodynamic parameters in Sprague-Dawley rat heart assessed as end-systolic pressure at 4 ug/kg/min (reference value: 94.65 to 97.85 mmHg). The series is classed as functional.
The test system of series [20] is Rattus norvegicus. Description: Positive inotropic activity in Sprague-Dawley rat heart assessed as left ventricular posterior wall thickness end systole at 4 ug/kg/min for 3 mins by echocardiographic analysis (reference value: 2.07 to 2.46 mm). The series is classed as functional. Summed up: as §2
Series [21] has as its system Rattus norvegicus. Description: Effect on hemodynamic parameters in Sprague-Dawley rat heart assessed as end-diastolic pressure at 8 ug/kg/min (reference value: 7.68 to 9.83 mmHg). The series is classed as functional.
In series [22] the test system is Rattus norvegicus. Description: Positive inotropic activity in Sprague-Dawley rat heart assessed as left ventricular internal diameter end diastole at 8 ug/kg/min for 3 mins by echocardiographic analysis (reference value: 5.66 to 7.80 mm). The series is classed as functional. Summed up: as §2
Series [23] concerns Rattus norvegicus. Description: Positive inotropic activity in Sprague-Dawley rat heart assessed as fractional shortening at 16 ug/kg/min for 3 mins by echocardiographic analysis (reference value: 38.60 to 55.81%). The series is classed as functional. Summed up: as §1
For series [24], the system named is Rattus norvegicus. Put plainly: Positive inotropic activity in Sprague-Dawley rat heart assessed as heart rate at 8 ug/kg/min for 3 mins by echocardiographic analysis (reference value: 281 to 347 bpm). The series is classed as functional.
The test system of series [25] is Rattus norvegicus. Put plainly: Positive inotropic activity in Sprague-Dawley rat heart assessed as left ventricular posterior wall thickness end systole at 8 ug/kg/min for 3 mins by echocardiographic analysis (reference value: 2.07 to 2.46 mm). The series is classed as functional. Summed up:
as §2

Series [26] relates to Rattus norvegicus. Description: Positive inotropic activity in Sprague-Dawley rat heart assessed as ejection fraction at 16 ug/kg/min for 3 mins by echocardiographic analysis (reference value: 67.16 to 85.81%). The series is classed as functional. A digest of the protocol: as §1
Series [27] deals with Rattus norvegicus. Put plainly: Effect on hemodynamic parameters in Sprague-Dawley rat heart assessed as heart rate at 4 ug/kg/min (reference value: 260 to 322 bpm). The series is classed as functional.
In series [28] the test system is Rattus norvegicus. Description: Positive inotropic activity in Sprague-Dawley rat heart assessed as left ventricular posterior wall thickness end diastole at 4 ug/kg/min for 3 mins by echocardiographic analysis (reference value: 0.88 to 1.54 mm). The series is classed as functional. Summed up:
as §2

For series [29], the system named is Rattus norvegicus. Description: Positive inotropic activity in Sprague-Dawley rat heart assessed as left ventricular posterior wall thickness end diastole at 8 ug/kg/min for 3 mins by echocardiographic analysis (reference value: 0.88 to 1.54 mm). The series is classed as functional. A digest of the protocol: as §2
Series [30] relates to Rattus norvegicus. Put plainly: Positive inotropic activity in Sprague-Dawley rat heart assessed as heart rate at 4 ug/kg/min for 3 mins by echocardiographic analysis (reference value: 281 to 347 bpm). The series is classed as functional.
Series [31] relates to Rattus norvegicus. Description: Effect on hemodynamic parameters in Sprague-Dawley rat heart assessed as dPdT min at 8 ug/kg/min (reference value: -5462 to -4611 mmHg/s). The series is classed as functional.

Drawing on ChEMBL document CHEMBL4033651, “Exploration of flexible phenylpropylurea scaffold as novel cardiac myosin activators for the treatment of systolic heart failure” (Eur J Med Chem, 2017), this text covers Activity and solubility for 17 compounds.

In the series listed under Bos taurus, `O=S(=O)(NCCCc1ccccc1)NCCc1ccccc1` returned an Activity of 32.1%.
On the same count and under the same terms, then `S=C(NCCCc1ccccc1)NCCc1ccccc1`, with 10.3%.
In the case of `CN(CCCc1ccccc1)C(=O)N(C)CCc1ccccc1`, the Activity came out at 72.4% in the series filed under Bos taurus, 5.74% in the series with Rattus norvegicus [1] and 3.41% in the series on Rattus norvegicus [2].
As for `O=C(NCCCc1ccccc1)N1CCCC(c2ccccc2)C1` (stereo not drawn), the Activity in the series filed under Bos taurus was found to be 35.2%.
The same measure, in the same setting: then `O=C(CCCCc1ccccc1)NCCc1ccccc1`, with 39.1%.
As to `O=C(NCCCc1ccccc1)NC1Cc2ccccc2C1`, the Activity in the series listed under Bos taurus was found to be 61.9%. Besides, the solubility entry in series [3] is on record as “Insoluble”.
Regarding `O=C(NCCCCc1ccccc1)NCCN1CCOCC1`, the Activity in the series filed under Bos taurus was found to be 42.7%.
Still for that read-out and setting: to `O=C(NCCCc1ccccc1)NC1CCCCC1` belongs 20.3%; to `O=C(NCCCn1ccnc1)NCCc1ccccc1`, 32.6%; to `O=C(NCCCC1CCCCC1)NCCc1ccccc1`, 37.9%.
Consider `CC(CCc1ccc(O)cc1)NCCc1ccc(O)c(O)c1` (stereo not drawn) [DOBUTAMINE], for which the Activity in the series with Rattus norvegicus [4] worked out at 6073 mmHg/s; with Rattus norvegicus [5] it was 96.79%; in the series with Rattus norvegicus [6], 93.42%; in the series on Rattus norvegicus [7], 1.16 mm; with Rattus norvegicus [8], 9314 mmHg/s; in the series with Rattus norvegicus [9], 6.98 mm. For the same compound, the Activity in the series with Rattus norvegicus [10] stood at 3.59 mm; with Rattus norvegicus [11], 421 bpm; in the series with Rattus norvegicus [12] it was 75.91%; in the series with Rattus norvegicus [13], 309 bpm; in the series on Rattus norvegicus [14], 6.68 mm; in the series on Rattus norvegicus [15], 68.11%. For the same compound, the Activity was -4936 mmHg/s in the series on Rattus norvegicus [16]; 103.12 mmHg in the series with Rattus norvegicus [17]; 9.38 mmHg with Rattus norvegicus [18]; 96.65 mmHg in the series on Rattus norvegicus [19]; 2.93 mm in the series on Rattus norvegicus [20]; 7.68 mmHg with Rattus norvegicus [21]. For the same compound, the Activity in the series with Rattus norvegicus [22] is recorded as 6.93 mm; with Rattus norvegicus [23], 82.57%; in the series with Rattus norvegicus [24], 416 bpm; with Rattus norvegicus [25], 3.08 mm; in the series with Rattus norvegicus [26], 98.65%; with Rattus norvegicus [27] it was 270 bpm. Moreover, the Activity with Rattus norvegicus [28] is 1.06 mm; in the series on Rattus norvegicus [29], 1.36 mm; with Rattus norvegicus [30] it was 393 bpm; in the series on Rattus norvegicus [31], -4368 mmHg/s.
Turning to `O=C(NCCCc1ccccc1)NCC1CCCCC1`, in the series listed under Bos taurus, the Activity turned out to be 60.2%.
The same measure, in the same setting: to `O=C(NCCCc1ccccc1)NCCCc1ccccc1` belongs 45.5%; to `c1ccc(CCCCCNCCc2ccccc2)cc1`, 1.6%.
In the series listed under Bos taurus, `O=C(NCCc1ccccc1)N1CCC(c2ccccc2)CC1` gave an Activity of 46.6%. For the same compound, the solubility entry in series [3] was “Insoluble”.
Take `O=C(NCCCc1ccccc1)Nc1ccccc1`: the Activity in the series filed under Bos taurus came out at 46.2%.
In turn, `O=C(NCCCc1ccccc1)N1CCCC1c1ccccc1` (stereo not drawn) came in with an Activity in the series listed under Bos taurus of 32.4%.
